Activity calls are given as the source filed them. No cut-off for these calls is given here.
Assays:
Assay type in all cases: functional
Staphylococcus aureus [1] = experiment: Antibacterial activity against Staphylococcus aureus assessed as growth inhibition at 25 ug/well after 24 hrs by agar well diffusion method; details: for zone of inhibition at 25 µg/disc: read-out: DIZ
Procedure, shortened: (§1)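 Agar well diffusion on […] swabbed with a 24 h broth culture. Samples were dissolved in DMSO and loaded at three per-well amounts into 6 mm wells. Incubation was 37 °C for 24 h, then inhibition zone diameter was read in mm. DMSO served as the negative control. Runs were in duplicate and averaged.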

Staphylococcus aureus [2] = experiment: Antibacterial activity against Staphylococcus aureus assessed as growth inhibition at 50 ug/well after 24 hrs by agar well diffusion method; details: for zone of inhibition at 50 µg/disc: read-out: DIZ; procedure, shortened: as §1
Staphylococcus aureus [3] = experiment: Antibacterial activity against Staphylococcus aureus assessed as growth inhibition at 100 ug/well after 24 hrs by agar well diffusion method; details: for zone of inhibition at 100 µg/disc: read-out: DIZ; procedure, shortened: as §1
Bacillus subtilis [4] = experiment: Antibacterial activity against Bacillus subtilis assessed as growth inhibition at 25 ug/well after 24 hrs by agar well diffusion method; details: for zone of inhibition at 25 µg/disc: read-out: DIZ; procedure, shortened: as §1
Bacillus subtilis [5] = experiment: Antibacterial activity against Bacillus subtilis assessed as growth inhibition at 50 ug/well after 24 hrs by agar well diffusion method; details: for zone of inhibition at 50 µg/disc: read-out: DIZ; procedure, shortened: as §1
Bacillus subtilis [6] = experiment: Antibacterial activity against Bacillus subtilis assessed as growth inhibition at 100 ug/well after 24 hrs by agar well diffusion method; details: for zone of inhibition at 100 µg/disc: read-out: DIZ; procedure, shortened: as §1
Pseudomonas aeruginosa [7] = experiment: Antibacterial activity against Pseudomonas aeruginosa assessed as growth inhibition at 25 ug/well after 24 hrs by agar well diffusion method; details: for zone of inhibition at 25 µg/disc: read-out: DIZ; procedure, shortened: as §1
Pseudomonas aeruginosa [8] = experiment: Antibacterial activity against Pseudomonas aeruginosa assessed as growth inhibition at 50 ug/well after 24 hrs by agar well diffusion method; details: for zone of inhibition at 50 µg/disc: read-out: DIZ; procedure, shortened: as §1
Pseudomonas aeruginosa [9] = experiment: Antibacterial activity against Pseudomonas aeruginosa assessed as growth inhibition at 100 ug/well after 24 hrs by agar well diffusion method; details: for zone of inhibition at 100 µg/disc: read-out: DIZ; procedure, shortened: as §1
Klebsiella pneumoniae [10] = experiment: Antibacterial activity against Klebsiella pneumoniae assessed as growth inhibition at 25 ug/well after 24 hrs by agar well diffusion method; details: for zone of inhibition at 25 µg/disc: read-out: DIZ; procedure, shortened: as §1
Klebsiella pneumoniae [11] = experiment: Antibacterial activity against Klebsiella pneumoniae assessed as growth inhibition at 50 ug/well after 24 hrs by agar well diffusion method; details: for zone of inhibition at 50 µg/disc: read-out: DIZ; procedure, shortened: as §1
Klebsiella pneumoniae [12] = experiment: Antibacterial activity against Klebsiella pneumoniae assessed as growth inhibition at 100 ug/well after 24 hrs by agar well diffusion method; details: for zone of inhibition at 100 µg/disc: read-out: DIZ; procedure, shortened: as §1
Aspergillus niger [13] = experiment: Antifungal activity against Aspergillus niger assessed as inhibition of spore germination at 25 ug/well after 48 hrs by agar well diffusion method; details: for zone of inhibition at 25 µg/disc: read-out: DIZ
Procedure, shortened: (§2)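 Well diffusion using 6 mm bored wells loaded with DMSO solutions at three per-well amounts, with a DMSO negative control. Plates were held at 28 °C for 48 h, then zone of inhibition diameter was measured in mm. Runs were in duplicate and averaged.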

Aspergillus niger [14] = experiment: Antifungal activity against Aspergillus niger assessed as inhibition of spore germination at 50 ug/well after 48 hrs by agar well diffusion method; details: for zone of inhibition at 50 µg/disc: read-out: DIZ; procedure, shortened: as §2

Structure (SMILES)	growth inhibition (GI) (Staphylococcus aureus [1])	growth inhibition (GI) (Staphylococcus aureus [2])	growth inhibition (GI) (Staphylococcus aureus [3])	growth inhibition (GI) (Bacillus subtilis [4])	growth inhibition (GI) (Bacillus subtilis [5])	zone of inhibition at 100 µg/disc (Bacillus subtilis [6])	growth inhibition (GI) (Pseudomonas aeruginosa [7])	growth inhibition (GI) (Pseudomonas aeruginosa [8])	growth inhibition (GI) (Pseudomonas aeruginosa [9])	growth inhibition (GI) (Klebsiella pneumoniae [10])	zone of inhibition at 50 µg/disc (Klebsiella pneumoniae [11])	zone of inhibition at 100 µg/disc (Klebsiella pneumoniae [12])	growth inhibition (GI) (Aspergillus niger [13])	zone of inhibition (Aspergillus niger [14])	zone of inhibition at 25 µg/disc (Staphylococcus aureus [1])	zone of inhibition at 50 µg/disc (Staphylococcus aureus [2])	zone of inhibition at 100 µg/disc (Staphylococcus aureus [3])	zone of inhibition at 25 µg/disc (Bacillus subtilis [4])	zone of inhibition at 50 µg/disc (Bacillus subtilis [5])	zone of inhibition at 50 µg/disc (Pseudomonas aeruginosa [8])	also measured
NC(=S)N1N=C(Nc2nc(-c3ccc(Cl)cc3)c[nH]2)C[C@@H]1c1ccc(Cl)cc1	inactive	inactive	inactive	inactive	inactive	6 mm	inactive	inactive	inactive	inactive	6 mm	7 mm	inactive	inactive	–	–	–	–	–	–	–
Cc1ccc(-c2coc(NC3=NN(C(N)=S)[C@@H](c4ccc(C)cc4)C3)n2)cc1	inactive	inactive	inactive	inactive	inactive	–	inactive	inactive	inactive	inactive	–	–	inactive	inactive	–	–	–	–	–	–	growth inhibition (GI) (Bacillus subtilis [6]): inactive; growth inhibition (GI) (Klebsiella pneumoniae [11]): inactive; growth inhibition (GI) (Klebsiella pneumoniae [12]): inactive
NC(=S)N1N=C(Nc2nc(-c3ccc(Cl)cc3)cs2)C[C@@H]1c1ccc(Cl)cc1	inactive	inactive	inactive	inactive	inactive	–	inactive	inactive	inactive	inactive	–	–	inactive	inactive	–	–	–	–	–	–	growth inhibition (GI) (Bacillus subtilis [6]): inactive; growth inhibition (GI) (Klebsiella pneumoniae [11]): inactive; growth inhibition (GI) (Klebsiella pneumoniae [12]): inactive
NC(=S)n1nc(Nc2nc(-c3ccc(Cl)cc3)cs2)cc1-c1ccc(Cl)cc1	–	–	–	–	–	26 mm	–	–	–	–	28 mm	31 mm	–	–	24 mm	26 mm	29 mm	22 mm	25 mm	16 mm	zone of inhibition at 25 µg/disc (Pseudomonas aeruginosa [7]): 14 mm; zone of inhibition at 100 µg/disc (Pseudomonas aeruginosa [9]): 18 mm; zone of inhibition at 25 µg/disc (Klebsiella pneumoniae [10]): 26 mm; zone of inhibition at 25 µg/disc (Aspergillus niger [13]): 20 mm; zone of inhibition at 50 µg/disc (Aspergillus niger [14]): 22 mm
Cc1ccc(-c2c[nH]c(Nc3cc(-c4ccc(C)cc4)n(-c4nc(-c5ccc(C)cc5)cs4)n3)n2)cc1	–	–	–	–	–	16 mm	–	–	–	–	14 mm	17 mm	–	–	12 mm	14 mm	17 mm	12 mm	13 mm	7 mm	zone of inhibition at 25 µg/disc (Pseudomonas aeruginosa [7]): 6 mm; zone of inhibition at 100 µg/disc (Pseudomonas aeruginosa [9]): 10 mm; zone of inhibition at 25 µg/disc (Klebsiella pneumoniae [10]): 13 mm; zone of inhibition at 25 µg/disc (Aspergillus niger [13]): 16 mm; zone of inhibition at 50 µg/disc (Aspergillus niger [14]): 17 mm
Cc1ccc(-c2csc(Nc3cc(-c4ccc(C)cc4)n(C(N)=S)n3)n2)cc1	–	–	–	–	–	14 mm	inactive	–	–	–	13 mm	16 mm	–	–	11 mm	13 mm	15 mm	10 mm	12 mm	6 mm	zone of inhibition at 100 µg/disc (Pseudomonas aeruginosa [9]): 8 mm; zone of inhibition at 25 µg/disc (Klebsiella pneumoniae [10]): 11 mm; zone of inhibition at 25 µg/disc (Aspergillus niger [13]): 12 mm; zone of inhibition at 50 µg/disc (Aspergillus niger [14]): 13 mm
